According to article PMC5110259 (Clinical cancer drugs, 2016):

Legend:
Jurkat cells [1] = assay: Apoptosis assay via annexin V-FITC/PI staining, Jurkat; format: cell-based, human; settings: 24 h; for apoptosis (phosphatidylserine externalization, annexin V-FITC positive cells): 1 μM, flow cytometry
In short: (§1)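 Annexin V-FITC/PI co-staining read by flow cytometry after 24 h exposure. Excitation was at 488 nm, with FITC read on FL1 and PI on FL2. Cells that were PI-positive but annexin-negative were scored as necrotic. Controls were untreated cells, 1% v/v DMSO, 300 μM H2O2, and curcumin and EF-24 at 1 μM. Triplicates; compared with curcumin by Student's t-test.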

DNS cytotoxicity assay [2] = format: cell-based; settings: human, Ramos cells vs Hs-27 cells
In short: (§2)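 Suspension cells plated at 10,000/well and exposed 20 h (footnote: 24 h) to graded concentrations in 1% v/v DMSO. Hoechst 33342/PI (1 μg/ml each) added for the final hour, then 3x3-field imaging. Dead cells were double-stained nuclei, DMSO background subtracted. CC50 by linear regression, triplicate. SCI = CC50 non-cancerous / CC50 cancer, using Hs-27 in the table and Hs-27, MCF-10A and CCD-112CoN for Jurkat.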

Ramos = assay: DNS cytotoxicity assay; format: cell-based; settings: Homo sapiens, Ramos, 24 h, read-out: Cytotoxic concentration 50% (CC50)
In short: as §2

CEM = assay: DNS cytotoxicity assay; format: cell-based; settings: Homo sapiens, CCRF-CEM, 24 h, read-out: Cytotoxic concentration 50% (CC50)
In short: as §2

DNS cytotoxicity assay [3] = format: cell-based; settings: human, CEM cells vs Hs-27 cells
In short: as §2

DNS cytotoxicity assay [4] = format: cell-based; settings: human, CCD-112CoN non-cancerous colon fibroblasts
In short: (§3)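 DNS imaging assay. Adherent cells seeded at 5,000/well, incubated 20 h (table footnote says 24 h) with several compound concentrations in 1% v/v DMSO final. Hoechst 33342 and PI (1 μg/ml each, final) added 1 h before imaging 3x3 fields at 20x. Dead cells = Hoechst/PI co-localized nuclei. Values corrected by subtracting the mean % dead of six DMSO wells. CC50 by linear regression, triplicate.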

Nalm-6 cells = assay: Apoptosis assay via annexin V-FITC/PI staining, Nalm-6; format: cell-based, human; settings: 24 h; for apoptosis (phosphatidylserine externalization, annexin V-FITC positive cells): 1 μM, flow cytometry
In short: as §1

DNS cytotoxicity assay [5] = format: cell-based; settings: human
In short: as §2

Jurkat = assay: DNS cytotoxicity assay; format: cell-based; settings: Homo sapiens, Jurkat, 24 h, read-out: Cytotoxic concentration 50% (CC50)
In short: as §2

Nalm 6 = assay: DNS cytotoxicity assay; format: cell-based; settings: Homo sapiens, NALM-6, 24 h, read-out: Cytotoxic concentration 50% (CC50)
In short: as §2

DNS cytotoxicity assay [6] = format: cell-based; settings: human, Nalm 6 cells vs Hs-27 cells
In short: as §2

DNS cytotoxicity assay [7] = format: cell-based; settings: human, Hs-27 non-cancerous foreskin fibroblasts
In short: as §3

DNS cytotoxicity assay [8] = format: cell-based; settings: human, MCF-10A non-cancerous mammary epithelial cells
In short: as §3

[9] = tested on: caspase-3/7 in Jurkat cells; assay: Caspase-3/7 activity assay; format: cell-based, human; settings: 1 μM, 20 h, NucView 488, flow cytometry
In short: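 Jurkat seeded at 100 cells/μL (24-well) and treated 20 h with 1 μM. Active caspase-3/7 detected in live cells with the NucView 488 fluorogenic substrate by flow cytometry, ~10,000 events per sample. Positive controls were 2 μg/ml camptothecin and 10 μM curcumin, plus DMSO and untreated controls. Triplicates, t-test vs DMSO.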

Jurkat cells [10] = assay: Mitochondrial membrane potential assay; format: cell-based, human; settings: 1 μM, 7 h, JC-1, flow cytometry
In short: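 Jurkat at 3x10^4 cells per mL per well (24-well) exposed 7 h to 1 μM. JC-1 then added, 30 min at 37 °C, followed by flow cytometry of ~10,000 events. 50 μM CCCP served as depolarization control, with 1% DMSO and untreated controls. Triplicates, t-test vs DMSO.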

[11] = tested on: non-malignant MCF-10A and Hs-27 cell lines; assay: DNS cytotoxicity screen at 1 μM, non-malignant cells; format: cell-based; settings: 20 h
In short: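 Single-concentration DNS screen: 1 μM in 1% v/v DMSO for 20 h. Hoechst 33342 and PI (1 μg/ml each) added 1 h before automated imaging. Percent dead was calculated from co-stained nuclei out of total nuclei per well. Controls were 300 μM H2O2, 1% DMSO and untreated wells. Run in triplicate and shown as heat map.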

[12] = tested on: leukemia and lymphoma neoplasms; assay: DNS cytotoxicity screen at 1 μM, leukemia/lymphoma panel; format: cell-based; settings: human leukemia/lymphoma cell lines

SMILES | apoptosis (phosphatidylserine externalization, annexin V-FITC positive cells) (Jurkat cells [1]) | selectivity ratio at 20 h (DNS cytotoxicity assay [2]) | CC50 (Ramos) [µM] | CC50 (CEM) [µM] | selectivity ratio at 20 h (DNS cytotoxicity assay [3]) | CC50 at 24 h (DNS cytotoxicity assay [4]) [µM] | apoptosis (phosphatidylserine externalization, annexin V-FITC positive cells) (Nalm-6 cells) | selectivity ratio at 20 h (DNS cytotoxicity assay [5]; Jurkat cells vs Hs-27 cells) | CC50 (Jurkat) [µM] | CC50 (Nalm 6) [µM] | selectivity ratio at 20 h (DNS cytotoxicity assay [6]) | CC50 at 24 h (DNS cytotoxicity assay [7]) [µM] | CC50 at 24 h (DNS cytotoxicity assay [8]) [µM] | further results
COc1cc(/C=C/C(=O)CC(=O)/C=C/c2ccc(O)c(OC)c2)ccc1O [Curcumin, reference compound] | did not induce significant PS externalization | 1.7 | 9.25 ± 0.37 | 10.6 ± 0.06 | 1.4 | 15.8 ± 0.13 | did not induce significant PS externalization | 1.4 | 10.86 ± 0.04 | 11 ± 0.2 | 1.4 | 15.3 ± 0.38 | 14.1 ± 0.66 | 
CCN(CC)CCOc1ccc(C(=O)Oc2ccc(C=C3CN(C)CC(=Cc4ccc(OC(=O)c5ccc(OCCN(CC)CC)cc5)cc4)C3=O)cc2)cc1 [Compound 1, 3,5-bis{4-[4-(2-diethylaminoethoxy)phenylcarbonyloxy]benzylidene}-1-methyl-4-piperidone] | ~ 70% | 6.7 | 0.71 ± 0.01 | 0.59 ± 0.03 | 8.1 | 4.68 ± 0.83 | ~ 50% | 11.1 | 0.43 ± 0.02 | 0.86 ± 0.03 | 5.6 | 4.78 ± 0.03 | 15.6 ± 0.14 | apoptotic activity as compared with curcumin (Jurkat cells [1]; both compounds at 1 μM): 10 fold; apoptotic activity as compared with curcumin (Nalm-6 cells; both compounds at 1 μM): 22.3 fold; selectivity ratio at 20 h (DNS cytotoxicity assay [5]): > 10; selectivity ratio at 20 h (DNS cytotoxicity assay [5]; Jurkat cells vs CCD-112CoN cells): 10.9; selectivity ratio at 20 h (DNS cytotoxicity assay [5]; Jurkat cells vs MCF-10A cells): 36.3; caspase-3/7 activation (active caspase 3/7-positive cells) [9]: > 90%; mitochondrial depolarization (Jurkat cells [10]): ~ 80%; toxicity to non-malignant cell lines (heat map) [11]: low toxicity; in vitro cytotoxic concentration compared with curcumin [12]: approximately ten times more effective than curcumin
